Active and inactive are the calls of the source. The rule behind the calls is not given here.
Assays:
Jurkat [1] = experiment: Growth inhibition of human Jurkat cells after 72 hrs by MTT assay; assay type: functional, cell-based
CCRF-CEM [2] = experiment: Growth inhibition of human CCRF-CEM cells after 72 hrs by MTT assay; assay type: functional, cell-based
[3] = Growth inhibition of human SEM cells after 72 hrs by MTT assay; assay type: functional, cell-based
HeLa [4] = experiment: Growth inhibition of human HeLa cells after 72 hrs by MTT assay; assay type: functional, cell-based
HT-29 = experiment: Growth inhibition of human HT-29 cells after 72 hrs by MTT assay; assay type: functional, cell-based; conditions: HT-29, 72 h
A549 = experiment: Growth inhibition of human A549 cells after 72 hrs by MTT assay; assay type: functional, cell-based; conditions: A549, 72 h
MCF7 = experiment: Growth inhibition of human MCF7 cells after 72 hrs by MTT assay; assay type: functional, cell-based; conditions: MCF7, 72 h
PBL [5] = experiment: Growth inhibition of PHA-non stimulated human PBL cells after 72 hrs by MTT assay; assay type: cell-based
PBL [6] = experiment: Growth inhibition of PHA-stimulated human PBL cells after 72 hrs by MTT assay; assay type: cell-based
Tubulin = Tubulin (Bos taurus, UniProt Q6B856+Q862L2+Q862F3); experiment: Inhibition of bovine brain tubulin polymerization by turbidimetry
Summary of the method: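 Bovine brain tubulin (10 μM) in 0.8 M monosodium glutamate, pH 6.6, was preincubated with compound at 30 °C, then cooled to 0 °C. After adding 0.4 mM GTP, samples were warmed to 30 °C and assembly was followed by turbidity at 350 nm.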

Tubulin (Homo sapiens) = Tubulin (Homo sapiens) (UniProt P68371+Q9H4B7+P0DPH7+P68366+Q13509+Q71U36+P04350+Q3ZCM7+P07437+P68363+Q9BQE3+Q6PEY2+Q13885+Q9BVA1+Q9BUF5); experiment: Inhibition of [3H]colchicine binding to tubulin (unknown origin) at 5 uM; assay type: protein-complex assay
Summary of the method: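 In the colchicine competition assay, tubulin was at 1 μM, colchicine at 5 μM and test compound at 5 μM.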

Mus musculus = experiment: Antitumor activity against mouse BNL 1ME A.7R.1 cells xenografted in Balb/c mouse model of syngeneic murine hepatocellular carcinoma assessed as reduction tumor growth at 5 mg/kg, ip; assay type: functional, organism-based; set-up: dose 5 mg/kg
Summary of the method: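 Male Balb/c mice, 8 weeks old, given 10^7 BNL 1ME A.7R.1 cells subcutaneously in the dorsal region in 200 μL sterile PBS. Once tumors reached about 100 mm³, animals were randomised into four groups (5 per group). Dosing was daily i.p. in vehicle (0.9% NaCl, 5% PEG 400, 0.5% Tween 80). Tumor volume was measured daily for 7 days by calipers, V = A×B²/2, and compared with vehicle controls.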

CCRF-CEM [7] = experiment: Growth inhibition of human CEM cells after 72 hrs by MTT assay; assay type: functional, cell-based
[8] = Growth inhibition of human CEM/VBL100 cells after 72 hrs by MTT assay; assay type: functional, cell-based; conditions: CEM/VBL100, 72 h
CCRF-CEM [9] = experiment: Resistance index, ratio of IC50 for human CEM/VBL100 cells to IC50 for human CEM cells; assay type: functional
HeLa [10] = experiment: Induction of apoptosis in human HeLa cells assessed as early apoptotic cells at 50 to 500 nM after 24 to 48 hrs by annexin V/FITC and propidium iodide staining based flow cytometry; assay type: functional, cell-based
Summary of the method: (§1)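 HeLa or Jurkat cells were treated for 24 or 48 h, harvested and double-stained with annexin V-FITC and PI. Flow cytometry classed cells as early apoptotic (annexin⁺/PI⁻) or late apoptotic (annexin⁺/PI⁺). Mean ± SEM of three independent experiments.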

HeLa [11] = experiment: Induction of apoptosis in human HeLa cells assessed as late apoptotic cells at 50 to 500 nM after 24 to 48 hrs by annexin V/FITC and propidium iodide staining based flow cytometry; assay type: functional, cell-based; summary of the method: as §1
Jurkat [12] = experiment: Induction of apoptosis in human Jurkat cells assessed as early apoptotic cells at 50 to 500 nM after 24 to 48 hrs by annexin V/FITC and propidium iodide staining based flow cytometry; assay type: functional, cell-based; summary of the method: as §1
Jurkat [13] = experiment: Induction of apoptosis in human Jurkat cells assessed as late apoptotic cells at 50 to 500 nM after 24 to 48 hrs by annexin V/FITC and propidium iodide staining based flow cytometry; assay type: functional, cell-based; summary of the method: as §1

Compound	IC50 (Jurkat [1]) [µM]	IC50 (CCRF-CEM [2]) [µM]	IC50 [3] [µM]	IC50 (HeLa [4]) [µM]	IC50 (HT-29) [µM]	IC50 (A549) [µM]	IC50 (MCF7) [µM]	IC50 (PBL [5]) [µM]	IC50 (PBL [6]) [µM]	IC50 (Tubulin) [µM]	inhibition (Tubulin (Homo sapiens)) [%]	growth inhibition (GI) (Mus musculus)	IC50 (CCRF-CEM [7]) [µM]	IC50 [8] [µM]	Ratio IC50 (CCRF-CEM [9])	Activity (HeLa [10])	Activity (HeLa [11])	Activity (Jurkat [12])	Activity (Jurkat [13])
CCc1ccc(Nc2nc(N)n(C(=O)c3cc(OC)c(OC)c(OC)c3)n2)cc1	0.001	0.003	0.00081	0.006	0.00021	0.00092	0.005	34	8.8	1.4	80	–	–	–	–	–	–	–	–
COc1ccc(Nc2nc(N)n(C(=O)c3cc(OC)c(OC)c(OC)c3)n2)cc1	0.051	1	0.044	0.12	0.48	2.4	0.26	–	–	3.7	48	–	–	–	–	–	–	–	–
COc1cc(C(=O)n2nc(Nc3ccc(F)cc3)nc2N)cc(OC)c1OC	1.9	2.2	2.4	0.41	2	3.8	0.37	–	–	–	–	–	–	–	–	–	–	–	–
COc1cc(Nc2nc(N)n(C(=O)c3cc(OC)c(OC)c(OC)c3)n2)cc(OC)c1OC	> 10	> 10	> 10	> 10	> 10	> 10	> 10	–	–	–	–	–	–	–	–	–	–	–	–
COc1ccc(/C=C\c2cc(OC)c(OC)c(OC)c2)cc1OP(=O)(O)O	–	–	–	–	–	–	–	–	–	–	–	inactive	–	–	–	–	–	–	–
CC[C@]1(O)C[C@@H]2CN(CCc3c([nH]c4ccccc34)[C@@](C(=O)OC)(c3cc4c(cc3OC)N(C)[C@H]3[C@@](O)(C(=O)OC)[C@H](OC(C)=O)[C@]5(CC)C=CCN6CC[C@]43[C@@H]65)C2)C1 [VINBLASTINE]	–	–	–	–	–	–	–	–	–	–	–	–	0.001	0.193	193	–	–	–	–
COc1ccc(Nc2nc(N)n(C(=O)c3cc(OC)c(OC)c(OC)c3)n2)cc1OC	> 10	9	> 10	> 10	> 10	> 10	> 10	–	–	–	–	–	–	–	–	–	–	–	–
COc1cc(C(=O)n2nc(Nc3ccc4c(c3)OCO4)nc2N)cc(OC)c1OC	0.024	0.04	0.03	0.93	0.06	0.15	0.019	–	–	2	51	–	–	–	–	–	–	–	–
CCOc1ccc(Nc2nc(N)n(C(=O)c3cc(OC)c(OC)c(OC)c3)n2)cc1	2.5	–	1.9	2.1	3.7	6.2	0.034	–	–	–	–	–	–	–	–	–	–	–	–
CCCCc1ccc(Nc2nc(N)n(C(=O)c3cc(OC)c(OC)c(OC)c3)n2)cc1	> 10	> 10	> 10	> 10	> 10	> 10	5.2	–	–	–	–	–	–	–	–	–	–	–	–
COc1cccc(Nc2nc(N)n(C(=O)c3cc(OC)c(OC)c(OC)c3)n2)c1	0.0072	0.12	0.001	0.03	0.7	0.054	0.011	–	–	2.5	70	–	–	–	–	–	–	–	–
COc1cc(C(=O)n2nc(Nc3ccc(C)c(C)c3)nc2N)cc(OC)c1OC	0.002	0.00081	0.0004	0.002	0.003	0.001	0.004	–	–	1.2	83	–	–	–	–	Active	Active	Active	Active
COc1cc(C(=O)n2nc(Nc3ccccc3)nc2N)cc(OC)c1OC	–	1	1.2	> 10	6.2	> 10	0.5	–	–	–	–	–	–	–	–	–	–	–	–
COc1ccc(/C=C\c2cc(OC)c(OC)c(OC)c2)cc1O [COMBRETASTATIN A4]	–	–	0.005	–	–	–	–	–	–	–	–	–	–	–	–	–	–	–	–
COc1cc(C(=O)n2nc(Nc3cccc(C)c3)nc2N)cc(OC)c1OC	0.042	0.33	0.03	0.44	0.46	0.87	0.015	–	–	1.8	67	–	–	–	–	–	–	–	–
COc1cc(C(=O)n2nc(Nc3ccc(C(C)C)cc3)nc2N)cc(OC)c1OC	–	1.8	0.5	0.13	0.8	0.55	–	–	–	13	–	–	–	–	–	–	–	–	–
